Assay results published in ChEMBL document CHEMBL1136861, “Identification of a series of benzoxazoles as potent 5-HT6 ligands” (Bioorg Med Chem Lett, 2009).
pIC50, pKi: −log10 of the molar value.

Assays:
[1] = molecular target: T1, 5-hydroxytryptamine receptor 6 (Homo sapiens, UniProt P50406); assay: Antagonist activity at human cloned 5HT6 receptor expressed in human HeLa cells assessed as blockage of 5-HT-stimulated cAMP formation after 10 mins by radioimmunoassay; format: functional, cell-based
T1 sequence (P50406 whole entry): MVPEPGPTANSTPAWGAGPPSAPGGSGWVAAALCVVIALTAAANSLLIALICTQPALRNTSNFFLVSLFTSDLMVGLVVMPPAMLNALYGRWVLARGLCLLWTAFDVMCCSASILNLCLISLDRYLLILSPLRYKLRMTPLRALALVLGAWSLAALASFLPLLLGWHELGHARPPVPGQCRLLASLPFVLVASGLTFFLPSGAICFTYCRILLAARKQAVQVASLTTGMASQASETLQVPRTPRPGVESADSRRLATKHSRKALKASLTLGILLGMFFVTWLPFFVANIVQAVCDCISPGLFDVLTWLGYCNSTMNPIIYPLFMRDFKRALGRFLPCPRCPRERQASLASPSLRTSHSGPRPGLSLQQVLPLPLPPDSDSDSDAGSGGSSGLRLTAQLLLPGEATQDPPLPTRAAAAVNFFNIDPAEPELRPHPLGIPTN
In short: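 HeLa cells stably transfected with human 5-HT6 receptor; antagonism read as blockade of 5-HT-stimulated cAMP formation; IC50 and Imax values determined in triplicate.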

[2] = molecular target: T1, 5-hydroxytryptamine receptor 6; assay: Displacement of [3H]LSD from human cloned 5HT6 receptor expressed in human HeLa cells; format: cell-based
In short: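 Human 5-HT6 receptor cloned and stably expressed in HeLa cells; competition binding with [3H]-LSD as radioligand; Ki values determined in triplicate.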

Compound	pIC50 [1]	Imax [1]	pKi [2]
COc1cccc(S(=O)(=O)c2cccc3oc(N4CCNCC4)nc23)c1	7.00	92%	–
O=S(=O)(c1cccc2ccccc12)c1cccc2oc(N3CCNCC3)nc12	7.02	97%	–
CCN1CCN(c2nc3c(S(=O)(=O)c4cccc5ccccc45)cccc3o2)CC1	6.61	89%	–
O=S(=O)(c1cccc2ccccc12)c1cccc2oc(N3CCN(C4CCCC4)CC3)nc12	–	–	7.10
O=S(=O)(c1cccc(C(F)(F)F)c1)c1cccc2oc(N3CCNCC3)nc12	6.92	96%	–

Second part, the molecule after the results:

pIC50 [1]	Imax [1]	pKi [2]	Compound
7.11	96%	8.15	O=S(=O)(c1cccc2ccccc12)c1cccc2nc(N3CCNCC3)oc12
–	–	7.39	O=S(=O)(c1ccccc1)c1cccc2oc(N3CCNCC3)nc12
–	–	6.90	O=S(=O)(c1cccc2ccccc12)c1cccc2oc(N3CCN(CCCc4ccccc4)CC3)nc12
6.93	92%	–	O=S(=O)(c1cc(Cl)ccc1Cl)c1cccc2oc(N3CCNCC3)nc12
6.98	83%	8.01	CN1CCN(c2nc3c(S(=O)(=O)c4cccc5ccccc45)cccc3o2)CC1
